Experimental findings from PubChem BioAssay AID588627 (Johns Hopkins Ion Channel Center, 2011) are described below.

Each structure is given as a SMILES string. The campaign covered roughly 310,000 compounds. About 1,400 (0.45%) were called active.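 The calls were made as follows: active = calcium response B-score plate-corrected fluorescence ratio at least 3 library SD, with starting fluorescence B-score inside 5 SD; inactive = the rest.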 The full list was thinned out, with actives kept by preference.

Sequence of Mas-related G-protein coupled receptor member X1 (Homo sapiens) (Q96LB2 whole entry, looked up): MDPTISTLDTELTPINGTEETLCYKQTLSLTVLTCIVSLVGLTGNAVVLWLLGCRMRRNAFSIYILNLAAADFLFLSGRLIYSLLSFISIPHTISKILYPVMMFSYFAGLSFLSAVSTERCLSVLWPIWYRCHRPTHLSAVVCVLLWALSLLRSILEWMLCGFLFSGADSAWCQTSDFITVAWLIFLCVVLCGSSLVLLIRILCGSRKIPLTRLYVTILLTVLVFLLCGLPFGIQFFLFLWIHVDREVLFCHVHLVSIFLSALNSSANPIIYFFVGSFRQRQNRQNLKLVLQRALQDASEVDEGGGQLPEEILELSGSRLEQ

This assay concerns the target Mas-related G-protein coupled receptor member X1 (Homo sapiens) (UniProt Q96LB2). Briefly: agonists of human MrgX1 receptor, primary screen, HEK293 cells, Fluo-4 calcium flux (AID 588627).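 As to B-score: B-score of the peak-minus-trough calcium fluorescence change over baseline.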 As to conditions: Fluo-4 calcium fluorescence, agonist mode, at 10 µM; stronger effect = higher value. In a few lines:
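Test system: HEK293 cells stably expressing human MrgX1 receptor; Input: fifteen thousand cells per well; Dosing: compound delivered in addition one of three; Schedule: overnight seeding, then 1 h dark dye loading; Technique: Fluo-4 NW calcium fluorescence; Measure: B-scored fluorescence response ratio; Controls: positive and negative controls per plate.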
Background: Calcium flux is commonly read through the fluorescence of an indicator in the cells.
As to `Cc1cccc(-c2nc(Nc3ccc(O)cc3)c3ccccc3n2)c1`, the B-score entry is “inactive”. In the case of `C=CCN(C(=O)Nc1ccc2oc(C)nc2c1)c1ccccc1`, the B-score result is “inactive”.

On to `CCN(Cc1nc2ccccc2c(=O)[nH]1)Cc1cc(=O)oc2cc(C)c(C)cc12`, for which the B-score is 34.9 (active).

As to `CCOc1c(Nc2cccc(Cl)c2)c(=O)c1=O`, the B-score result is “inactive”. The result for `Cc1cc(C)cc(OCC(=O)NC(C)c2ccccc2)c1` (stereo unspecified) reads “inactive”; that for `COc1cc(NC(=O)C2=C(C)OCCS2)c(Cl)cc1C(=O)NCCN1CCN(C)CC1`, “inactive”. Turning to `COc1ccc(C)cc1N(CC(=O)N1CCCC1)S(=O)(=O)c1ccccc1`, the B-score result was “inactive”. As to `O=C(COC(=O)c1cccc(Cl)c1)Nc1ccc2[nH]c(=O)[nH]c2c1`, the B-score entry is “inactive”. Consider `O=C1/C(=C/c2ccc(F)cc2)SC(=S)N1NS(=O)(=O)c1ccccc1`, for which the B-score was 27.7 (active).

As for `C/C=C/c1ccc(OCC(=O)OCC(=O)Nc2c(C)nn(-c3ccccc3)c2C)c(OC)c1`, the B-score result was “inactive”.

With `COc1ccnc(Oc2ccccc2)n1`, the B-score result is “inactive”. In the case of `O=C(CC(O)(C(F)(F)F)C(F)(F)F)Nc1ccc(Cl)c(Cl)c1`, the B-score is 38.4 (active). The result for `CCCCc1nc(SCC(=O)Nc2nnc(C(C)C)s2)n[nH]1` reads “inactive”. The value for `Cc1ccc2c(c1)C1CN(C)CCC1N2S(=O)(=O)c1ccc(Oc2ccc([N+](=O)[O-])cc2)cc1` (stereo unspecified) was “inactive”.

With `Cc1ccc(NS(=O)(=O)c2cc3c(cc2C)NC(=O)CO3)cc1`, the B-score result was “inactive”. Regarding `CCn1c(SCC(=O)Nc2ccc(C)cc2)nc2nc3c(cc2c1=O)CCCC3`, the B-score result is “inactive”. The result for `Cc1nc2ccccn2c(=O)c1NC(=O)c1cccs1` reads “inactive”; that for `CCCc1nc2c(c(=O)c3ccccc3n2C)c(=O)n1C1CCCCCC1`, 63 (active); that for `CCN(CC)S(=O)(=O)c1ccc(N2CC(C(=O)NCc3cccnc3)CC2=O)cc1` (stereo unspecified), “inactive”.

For the molecule `CN(CCOc1ccc(Br)cc1)CC(=O)Nc1cccc(S(=O)(=O)NC2=NCCC2)c1`, the B-score entry was “inactive”. In the case of `Cc1ccc(S(=O)(=O)NC2CCCCCC2)cc1C(N)=O`, the B-score entry was “inactive”. For the molecule `CC(C)COC(=O)c1ccc(NC(=O)C2C3C=CC(C3)C2C(=O)O)cc1` (stereo unspecified), the B-score entry was “inactive”. The result for `CCNS(=O)(=O)c1ccc(CCC(=O)N2CCN(c3ccc(OC)cc3)CC2)cc1` reads “inactive”; that for `CN1CCN(C(=O)c2ccc(NS(=O)(=O)c3ccccc3)cc2)CC1`, “inactive”; that for `CCCCCC(=O)NC(=S)NNC(=O)c1ccc([N+](=O)[O-])cc1`, “inactive”. `CC(C)(C)SCCNC(=O)c1cccc([N+](=O)[O-])c1`: the B-score result is “inactive”. As for `CC(C)=CCc1c(O)c(CC=C(C)C)c2occ(-c3ccc(O)cc3)c(=O)c2c1O`, the B-score is 29.8 (active). The value for `COc1ccc(-c2ccnc(SCC(=O)N3CCOCC3)n2)cc1` was “inactive”; that for `CCCCCOc1ccc(CSC2=NCCN2)cc1[N+](=O)[O-]` was “inactive”; that for `N/C(=N\OC(=O)CCCC(=O)O)c1ncc(C(F)(F)F)cc1Cl` was “inactive”. For the molecule `COc1ccc(C(=O)NNC(=S)NC(=O)c2ccccc2)cc1`, the B-score is 113 (active).

Turning to `COc1cc2c3c(c1)/C(=C1/SC(=S)NC1=O)C(=O)N3C(C)(C)C=C2C`, the B-score result is “inactive”. The value for `CN(C(=O)CN(CCO)CC(=O)N(C)C(C)(C)Cc1ccccc1)C(C)(C)Cc1ccccc1` was 44.7 (active); that for `CN(CC(=O)Nc1cccc(F)c1)C(=O)C1CSC2(C)CCC(=O)N12` (stereo unspecified) was “inactive”.

For `CCCOc1ccc(Cn2ccnc2)cc1[N+](=O)[O-]`, the B-score entry was “inactive”. As for `c1ccc2c(CSCc3nc4ccccc4[nH]3)cccc2c1`, the B-score result was “inactive”. Regarding `Cc1ccnc(N2CCCC(C(=O)NC3CC3)C2)n1` (stereo unspecified), the B-score entry is “inactive”. The result for `CCOc1ccc(/C=C/C(=O)N(CC)CC(=O)NCc2cccs2)cc1OC` reads “inactive”; that for `Cc1ccc(NS(=O)(=O)c2cccs2)cc1S(=O)(=O)N1CCCCCC1`, “inactive”. As for `COC(=O)c1ccc(NC(=O)CN(c2ccc(C)cc2)S(=O)(=O)c2c(C)n[nH]c2C)cc1`, the B-score result is “inactive”. On to `CN(C)c1ccc(/C=C2\NC(=S)N(Cc3ccccc3)C2=O)cc1`, for which the B-score was 49.1 (active). For `CC(=O)Nc1nc2c(s1)C(=O)NCC(C)(C)C2`, the B-score entry was “inactive”. With `Cc1cccc(-c2nc3ccccc3c(=O)n2NC(=O)Cc2ccc(Cl)cc2)c1`, the B-score entry was “inactive”. `COc1cccc(COC(=O)C2CCN(S(=O)(=O)c3ccc(Cl)cc3)CC2)c1OC`: the B-score entry is “inactive”. The result for `Cc1nc2sc(C(=O)c3ccccc3)c(N)c2c2c1CCCC2` reads “inactive”. On to `COc1ccc(C2(O)C(=O)Nc3ccccc32)cc1` (stereo unspecified), for which the B-score entry was “inactive”. As to `CCCc1cc(=S)n2c([nH]c3ccccc32)c1C#N`, the B-score is 29.9 (active). On to `CC(C)(C)NC(=O)CN(C(=O)c1csnn1)c1ccccc1-c1ccccc1`, for which the B-score result is “inactive”. As for `O=C(C[n+]1ccc2c(c1)nnn2-c1ccccc1)c1ccc(Cl)cc1`, the B-score result was “inactive”. As for `Cc1cc(OCCOc2cccc3cccnc23)c(C)cc1Cl`, the B-score result was “inactive”.

As for `Cc1ccc(CSCC(=O)N(C)CC(=O)Nc2cccc(F)c2)cc1`, the B-score result is “inactive”. As for `COc1cccc(-c2ccc(SCC(=O)N3CCN(c4ccccc4)CC3)nn2)c1`, the B-score result is “inactive”. The result for `COc1ccc(C(=O)NC(=S)NNC(=O)CCc2ccccc2)cc1` reads 107 (active); that for `O=C(COC(=O)c1ccc(O)cc1)Nc1nccs1`, “inactive”. For `O=C(c1cc(C(=O)N2CCN(c3ccc(F)cc3)CC2)cc([N+](=O)[O-])c1)N1CCN(c2ccc(F)cc2)CC1`, the B-score entry is “inactive”. As for `COc1ccc(N2CC(C)Cn3c2nc2c3c(=O)n(Cc3ccccc3F)c(=O)n2C)c(OC)c1` (stereo unspecified), the B-score result was “inactive”. `C/C(=C\c1ccco1)C1Nc2cccc3cccc(c23)N1`: the B-score result is “inactive”. For `CCN(CC(=O)NC(=O)NCc1ccccc1)Cc1nc2ccccc2c(=O)[nH]1`, the B-score entry is “inactive”. Turning to `CN(c1cccc(NC(=O)Nc2ccc(Cl)cc2)c1)S(C)(=O)=O`, the B-score result is “inactive”. For `Cc1nn(CC2CC2)c(=O)n1N(C)c1ncc(C(F)(F)F)cc1Cl`, the B-score result was “inactive”. On to `CCCNC(=S)N1CCC(NC(=O)c2ccc(OC)cc2)CC1`, for which the B-score result is “inactive”. `Cc1c(CN2CC[C@@H](N3CCN(c4ccccn4)CC3)[C@H](O)C2)[nH]c2ccc(F)cc12`: the B-score entry was “inactive”. On to `Cc1ccc2nc(/C(C#N)=C\c3ccc(OC(=O)c4cccs4)cc3)[nH]c2c1`, for which the B-score entry is “inactive”. On to `COc1ccc(C(=O)NC2CCN(C(=S)NCCc3ccccc3)CC2)cc1`, for which the B-score result was “inactive”. For `COc1cc(OC)cc(C(=O)N[C@H](C(=O)OCC(=O)NC(C)c2ccccc2)C(C)C)c1` (stereo partly specified), the B-score is 36 (active). The value for `CCCCN1C(=O)/C(=C2/C=CC=CN2C)SC1=S` was “inactive”. For `O=C1CCCc2c1nc(-c1cccc(Cl)c1)n2O`, the B-score result was “inactive”. Regarding `OC(C#CCN1CCOCC1)(c1ccccc1)C1CCCCC1` (stereo unspecified), the B-score entry is “inactive”.

For `Cc1ccc(CSCC2Nc3ccc(C(=O)N4CCN(c5ccc(F)cc5)CC4)cc3NC2=O)cc1` (stereo unspecified), the B-score entry was “inactive”. With `COc1ccc(C(C[N+](=O)[O-])n2nc(C)cc2C)cc1` (stereo unspecified), the B-score is 46.1 (active). On to `CCNc1nc(-c2cc3ccccc3o2)cs1`, for which the B-score entry is “inactive”. As for `CN(C)/C(=N\OC(=O)c1ccccc1)c1nonc1N`, the B-score entry was “inactive”.

Regarding `CC(Oc1ccc2ccccc2c1)C(=O)NNC(=S)NC(=O)c1ccco1` (stereo unspecified), the B-score was 69.9 (active). The result for `CS(=O)(=O)N1CCc2cc(C(=O)Nc3ccccc3Br)ccc21` reads “inactive”. Consider `O=C(Nc1nnc(-c2ccccc2)o1)c1cc(-c2cccs2)nc2ccccc12`, for which the B-score is 26.9 (active).

Regarding `C#CCOc1ccc(/C=C2/C(=O)NN(c3ccccc3)C2=O)cc1OC`, the B-score entry is “inactive”.

For `COc1ccc(Cl)cc1C(=O)NNC(=S)NC1CCCC1`, the B-score entry is “inactive”. `Nc1ccccc1SC(C[N+](=O)[O-])c1ccccc1` (stereo unspecified): the B-score is 28.1 (active).

On to `CS(=O)(=O)c1sc(C(=O)NC(=S)Nc2ccc(OC(F)(F)F)cc2)c2c1C=CCC2`, for which the B-score result is “inactive”. For `CC(C)C(=O)NCC(c1cccs1)S(=O)(=O)c1ccc(F)cc1` (stereo unspecified), the B-score result was “inactive”. The value for `CCC(C)c1ccccc1N1CC(C(=O)N2CCN(S(=O)(=O)c3ccc(F)cc3)CC2)CC1=O` (stereo unspecified) was “inactive”. The value for `CCCCOc1ccc(CSC(=N)N)cc1[N+](=O)[O-]` was 42.7 (active); that for `COc1ccc(Nc2ncc(C(=O)N3CCN(c4ccccc4OC)CC3)c3ccccc23)cc1` was “inactive”; that for `CCOC(=O)CCc1c(C)c(C#N)c2[nH]c3ccccc3n2c1=O` was “inactive”. The value for `CN1CCN(/N=C/c2ccc(C#N)cc2)CC1` was “inactive”; that for `COc1ccc2c(c1)SC(C)CC2=O` (stereo unspecified) was “inactive”; that for `COc1ccc(OCCCC(=O)OC(C)C(=O)Nc2ccccc2[N+](=O)[O-])cc1` (stereo unspecified) was “inactive”. Consider `CCOC(=O)/C=c1\s/c(=C\c2ccc(C#N)cc2)c(=O)n1CC(=O)Nc1cccc(C)c1C`, for which the B-score result is “inactive”. Turning to `CCc1noc(C)c1C(=O)Nc1nc(-c2ccccc2)cs1`, the B-score entry was “inactive”. Consider `CCOC(=O)/C(=N\Nc1ccccc1[N+](=O)[O-])c1csc(Nc2ccccc2)n1`, for which the B-score result was “inactive”. Turning to `COc1ccc(OC)c(C(=O)c2coc3ccc(OC)cc23)c1`, the B-score entry was “inactive”. The value for `CCCCN1C(=O)/C(=C2/Sc3ccc(Cl)cc3N2CC)SC1=S` was 34.9 (active); that for `COc1ccc(-c2cc(C(=O)NC(Cc3c[nH]c4ccccc34)C(=O)O)c(C)o2)cc1OC` (stereo unspecified) was “inactive”; that for `Cc1nn(C)c(C)c1C(C)NC(=O)c1ccc(OC2CCN(Cc3ccccn3)CC2)cc1` (stereo unspecified) was “inactive”.

Take `O=C(COC(=O)CNS(=O)(=O)c1ccccc1)NC12CC3CC(CC(C3)C1)C2`: the B-score result was “inactive”. In the case of `CCc1cccc(C)c1NC(=O)COC(=O)Cc1ccsc1`, the B-score entry is “inactive”. Consider `O=C1/C(=C\c2ccsc2)NC(=S)N1c1ccccc1`, for which the B-score result was “inactive”. The result for `COC(=O)CNC(c1ccccc1Cl)c1cc(Br)ccc1NC(=O)CCN1CCOCC1` (stereo unspecified) reads “inactive”; that for `Cc1nc(C)c(-c2csc(NCCc3ccccc3)n2)s1`, 32.5 (active); that for `CC(C)(C)Nc1c(-c2cccs2)nc2ccccn12`, 44.8 (active). Take `CC1(C(=O)O)CCC(C(=O)Nc2ccc(Cl)c(Cl)c2)C1(C)C` (stereo unspecified): the B-score was 30.1 (active).
